Assay results taken from ChEMBL document CHEMBL1143136 (J Med Chem, 2008).
Where a SMILES comes first, the peptide text is derived from it. The star is where a group is joined. Trt = c1ccc(C(c2ccccc2)(c2ccccc2)*)cc1

Tests used:
HeLa [1] = experiment: Induction of mitotic arrest in human HeLa cells assessed as monoastral spindle formation after 24 hrs; assay type: functional, cell-based
HeLa [2] = experiment: Cell cycle arrest in human HeLa cells assessed as accumulation at G2/M phase at 1 uM after 24 hrs; assay type: functional
Outline: (§1)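 HeLa cells grown in DMEM with 10% FBS at 37 °C, 5% CO2, in 60 mm dishes, exposed to drug for 24 h. Drugs were diluted in medium from 50 mM DMSO stocks. Cells were fixed in 90% methanol at −20 °C and stained with propidium iodide. Flow cytometry gave the percentage of cells with 4N DNA content (G2/M).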

HeLa [3] = experiment: Cell cycle arrest in human HeLa cells assessed as accumulation at G2/M phase at 5 uM after 24 hrs; assay type: functional; outline: as §1
HeLa [4] = experiment: Induction of mitotic arrest in human HeLa cells after 24 hrs; assay type: functional, cell-based
Outline: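 A concentration series was given to HeLa cells for 24 h (DMEM, 10% FBS, 37 °C, 5% CO2). Cells were fixed in methanol at −20 °C, then stained with MPM-2 antibody/FITC secondary and propidium iodide. Two-dimensional flow cytometry followed.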

HeLa [5] = experiment: Induction of mitotic arrest in human HeLa cells at 1 uM assessed as MPM2 antibody positive cells after 24 hrs; assay type: functional
Outline: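 HeLa cells (DMEM, 10% FBS, 37 °C, 5% CO2) were drug-treated for 24 h, then fixed in 90% methanol at −20 °C. They were labelled with MPM-2 mitotic phospho-epitope antibody plus FITC anti-mouse IgG, and with propidium iodide. Two-dimensional flow cytometry gave the percentage of 4N-arrested cells that were MPM2-positive.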

cells = details: Homo sapiens, NCI60

Question: Which EC50 (HeLa [1]) does the source give for `N[C@@H](CSC1(c2ccc(F)cc2)c2ccccc2-c2ccccc21)C(=O)O` here?
Answer: > 5 µM

Question: Which EC50 (HeLa [1]) does the source give for `CC(C)(SC(c1ccccc1)(c1ccccc1)c1ccccc1)C(N)C(=O)O` (centres undefined) here?
Answer: > 5 µM

Question: Which EC50 (HeLa [1]) does the source give for `N[C@@H](CSC(c1ccccc1)(c1ccccc1)c1cccc2ccccc12)C(=O)O` here?
Answer: > 5 µM

Question: Which results are given for `N[C@@H](CSC(c1ccccc1)(c1ccccc1)C1CCCCC1)C(=O)O`?
Answer: Activity (HeLa [2]): 19.9%; Activity (HeLa [3]): 55.2%; EC50 (HeLa [1]): 1.85 µM

Question: With `CCC(SC[C@H](N)C(=O)O)(c1ccccc1)c1ccccc1` as the compound, how does the EC50 (HeLa [1]) read?
Answer: > 5 µM

Question: For `N[C@@H](CSC(c1ccccc1)(c1ccccc1)c1ccccc1)C(=O)NCC(=O)O`, which EC50 (HeLa [1]) is on record?
Answer: > 5 µM

Question: Which EC50 (HeLa [1]) does the source give for `N[C@@H](CSC(c1ccccc1)(c1ccccc1)c1ccc(O)cc1)C(=O)O` here?
Answer: > 5 µM

Question: With `CCCCC(SC[C@H](N)C(=O)O)(c1ccccc1)c1ccccc1` as the compound, how does the Activity (HeLa [2]) read?
Answer: 19.1%

Question: And the Activity (HeLa [3])?
Answer: 71.1%

Question: What about the EC50 (HeLa [1]) of the same compound?
Answer: 1.4 µM

Question: For `N[C@@H](CSC(c1ccccc1)(c1ccc(CO)cc1)c1ccc(CO)cc1)C(=O)O`, which EC50 (HeLa [1]) is on record?
Answer: > 5 µM

Question: Which EC50 (HeLa [1]) does the source give for `COC(=O)[C@H](CC(C)C)NC(=O)[C@@H](N)CSC(c1ccccc1)(c1ccccc1)c1ccccc1` (H-Cys(Trt)-Leu-OMe) here?
Answer: 5 µM

Question: With `COc1ccc(C(SC[C@H](N)C(=O)O)(c2ccccc2)c2ccc(OC)cc2)cc1` as the compound, how does the EC50 (HeLa [1]) read?
Answer: > 5 µM

Question: Which results are given for `NCCSC(c1ccccc1)(c1ccccc1)c1ccccc1`?
Answer: Activity (HeLa [2]): 21.1%; Activity (HeLa [3]): 65.8%; EC50 (HeLa [1]): 1.08 µM

Question: Which EC50 (HeLa [4]) does the source give for `Cc1ccc(C(SC[C@H](N)C(=O)O)(c2ccccc2)c2ccc(C)cc2)cc1` here?
Answer: 1 µM

Question: What about the Activity (HeLa [2]) of the same compound?
Answer: 50.8%

Question: What about the Activity (HeLa [3]) of the same compound?
Answer: 70.9%

Question: And the EC50 (HeLa [1])?
Answer: 0.53 µM

Question: For `N[C@@H](CSC(c1ccccc1)(c1ccccc1)c1ccccc1)C(=O)OC(c1ccccc1)c1ccccc1`, which EC50 (HeLa [1]) is on record?
Answer: > 5 µM

Question: With `COc1ccc(C(SC[C@H](N)C(=O)O)(c2ccccc2)c2ccccc2)cc1` as the compound, how does the EC50 (HeLa [4]) read?
Answer: 0.3 µM

Question: What about the Activity (HeLa [2]) of the same compound?
Answer: 69%

Question: What about the Activity (HeLa [5]) of the same compound?
Answer: 81.6%

Question: What about the EC50 (HeLa [1]) of the same compound?
Answer: 0.2 µM

Question: What does the source list for `N[C@@H](CSC(c1ccccc1)(c1ccccc1)c1ccccc1)C(=O)O` [S-TRITYL-L-CYSTEINE]?
Answer: EC50 (HeLa [4]): 1.7 µM; Activity (HeLa [2]): 23.1%; Activity (HeLa [3]): 75.8%; GI50 (cells): 1.31 µM; EC50 (HeLa [1]): 0.7 µM

Question: For `N[C@@H](CSC(c1ccccc1)c1ccccc1)C(=O)O`, which EC50 (HeLa [1]) is on record?
Answer: > 5 µM

Question: With `N[C@@H](CSC(c1ccccc1)(c1ccccc1)c1ccc2c(c1)OCO2)C(=O)O` as the compound, how does the Activity (HeLa [2]) read?
Answer: 24.3%

Question: What about the Activity (HeLa [3]) of the same compound?
Answer: 68%

Question: And the EC50 (HeLa [1])?
Answer: 1.37 µM

Question: What does the source list for `N[C@@H](CSC(c1ccccc1)(c1ccccc1)c1ccc(Br)cc1)C(=O)O`?
Answer: EC50 (HeLa [4]): 0.45 µM; Activity (HeLa [2]): 68.7%; Activity (HeLa [5]): 77.4%; EC50 (HeLa [1]): 0.31 µM

Question: With `CC(=O)N[C@@H](CSC1(c2ccccc2)c2ccccc2-c2ccccc21)C(=O)O` as the compound, how does the EC50 (HeLa [1]) read?
Answer: > 5 µM

Question: With `N[C@@H](CSC1(c2cccc3ccccc23)c2ccccc2-c2ccccc21)C(=O)O` as the compound, how does the EC50 (HeLa [1]) read?
Answer: > 5 µM

Question: Which results are given for `COC(=O)[C@@H](N)CSC(c1ccccc1)(c1ccccc1)c1ccccc1`?
Answer: Activity (HeLa [2]): 20.2%; Activity (HeLa [3]): 72.4%; EC50 (HeLa [1]): 1.08 µM

Question: Which EC50 (HeLa [1]) does the source give for `CC(SC[C@H](N)C(=O)O)(c1ccccc1)c1ccccc1` here?
Answer: > 5 µM

Question: For `N[C@@H](CSC(c1ccccc1)(c1ccc(-c2ccccc2)cc1)c1ccc(-c2ccccc2)cc1)C(=O)O`, which EC50 (HeLa [1]) is on record?
Answer: > 5 µM

Question: Which EC50 (HeLa [1]) does the source give for `NCCCSC(c1ccccc1)(c1ccccc1)c1ccccc1` here?
Answer: > 5 µM

Question: With `N[C@@H](CSC(c1ccccc1)(c1ccccc1)c1ccc(Cl)cc1)C(=O)O` as the compound, how does the EC50 (HeLa [4]) read?
Answer: 0.66 µM

Question: And the Activity (HeLa [2])?
Answer: 48.5%

Question: What about the Activity (HeLa [3]) of the same compound?
Answer: 74.7%

Question: And the EC50 (HeLa [1])?
Answer: 0.51 µM

Question: Which EC50 (HeLa [4]) does the source give for `Cc1ccc(C(SC[C@H](N)C(=O)O)(c2ccccc2)c2ccccc2)cc1` here?
Answer: 0.33 µM

Question: What about the Activity (HeLa [2]) of the same compound?
Answer: 71%

Question: And the Activity (HeLa [5])?
Answer: 84.1%

Question: What about the EC50 (HeLa [1]) of the same compound?
Answer: 0.21 µM

Question: For `COC(=O)[C@@H](NC(=O)[C@@H](N)CSC(c1ccccc1)(c1ccccc1)c1ccccc1)C(C)C` (H-Cys(Trt)-Val-OMe), which Activity (HeLa [3]) is on record?
Answer: 21.8%

Question: And the EC50 (HeLa [1])?
Answer: 3.5 µM

Question: Which EC50 (HeLa [4]) does the source give for `N[C@@H](CSC(c1ccccc1)(c1ccccc1)c1ccc2ccccc2c1)C(=O)O` here?
Answer: 0.6 µM

Question: What about the Activity (HeLa [2]) of the same compound?
Answer: 68.1%

Question: And the Activity (HeLa [5])?
Answer: 79.9%

Question: And the EC50 (HeLa [1])?
Answer: 0.33 µM

Question: With `N[C@@H](CSC1(c2ccc(Cl)cc2)c2ccccc2-c2ccccc21)C(=O)O` as the compound, how does the EC50 (HeLa [1]) read?
Answer: > 5 µM

Question: For `NCCCCSC(c1ccccc1)(c1ccccc1)c1ccccc1`, which EC50 (HeLa [1]) is on record?
Answer: > 5 µM

Question: What does the source list for `N[C@@H](CSC(c1ccccc1)(c1ccccc1)c1ccc(F)cc1)C(=O)O`?
Answer: Activity (HeLa [2]): 24%; Activity (HeLa [3]): 68.8%; EC50 (HeLa [1]): 1.55 µM

Question: For `Cc1ccc(C2(SC[C@H](N)C(=O)O)c3ccccc3-c3ccccc32)cc1`, which EC50 (HeLa [1]) is on record?
Answer: > 5 µM

Question: Which Activity (HeLa [3]) does the source give for `Cc1ccc(C(SC[C@H](N)C(=O)O)(c2ccc(C)cc2)c2ccc(C)cc2)cc1` here?
Answer: 34.1%

Question: What about the EC50 (HeLa [1]) of the same compound?
Answer: 3.1 µM

Question: With `N[C@@H](CSC(c1ccccc1)(c1ccccc1)c1ccc(CO)cc1)C(=O)O` as the compound, how does the EC50 (HeLa [1]) read?
Answer: > 5 µM

Question: With `N[C@@H](COC(c1ccccc1)(c1ccccc1)c1ccccc1)C(=O)O` as the compound, how does the EC50 (HeLa [1]) read?
Answer: > 5 µM

Question: For `CC(C)C(SC[C@H](N)C(=O)O)(c1ccccc1)c1ccccc1`, which Activity (HeLa [2]) is on record?
Answer: 22.6%

Question: And the Activity (HeLa [3])?
Answer: 59.1%

Question: And the EC50 (HeLa [1])?
Answer: 1.08 µM

Question: For `CC(NC(=O)[C@@H](N)CSC(c1ccccc1)(c1ccccc1)c1ccccc1)C(=O)O` (some centres undefined), which EC50 (HeLa [1]) is on record?
Answer: > 5 µM

Question: With `N[C@@H](CSC(c1ccccc1)(c1ccccc1)c1ccccc1)C(=O)N[C@@H](CSC(c1ccccc1)(c1ccccc1)c1ccccc1)C(=O)O` (H-Cys(Trt)-Cys(Trt)-OH) as the compound, how does the EC50 (HeLa [1]) read?
Answer: > 5 µM

Question: Which EC50 (HeLa [1]) does the source give for `O=C(O)C(CSC(c1ccccc1)(c1ccccc1)c1ccccc1)/N=C/c1cccs1` (centres undefined) here?
Answer: > 5 µM

Question: With `N[C@@H](CSC1(c2ccccc2)c2ccccc2-c2ccccc21)C(=O)O` as the compound, how does the EC50 (HeLa [1]) read?
Answer: > 5 µM
